Legend:
[1] = Cytotoxicity against rat WB344 cells after 24 hrs; type: cell-based; conditions: WB344, 24 h
Method in brief: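 Epithelioid cells were cultured in DMEM ~24 h, exposed 24 h to DMSO-dissolved compounds, then to neutral red for 3 h. After formaldehyde/CaCl2 fixation, dye was extracted in acidified ethanol and read at 540 nm. Inhibition = (1 − T/C) × 100 against control OD540; IC50 taken from dose-response curves.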

[2] = Cytotoxicity against rat WB344 cells at 100 uM after 24 hrs; type: cell-based; conditions: wb344, 24 h
Method in brief: (§1)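 Neutral red uptake: cells in DMEM were grown ~24 h, then given compounds in DMSO for 24 h, then NR-containing medium ([…] as printed) for 3 h. Cells were PBS-washed, fixed 15 min in 0.5% formaldehyde/1% CaCl2, and dye extracted in 1% HOAc/50% EtOH with 20 min shaking. Read at A540 as % of DMSO control; mean of three independent measurements.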

[3] = system: Radical scavenging activity; assay: Antioxidant activity assessed as DPPH radical scavenging activity at 10 uM by TEAC assay; type: functional
Method in brief: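 Test solutions of 10 µM in MeOH were mixed 0.2 mL to 1.8 mL with methanolic DPPH at 22 mg/L. Absorbance at 517 nm was read every minute for 5 min, then every 5 min up to 30 min. Activity was followed over time and expressed as Trolox equivalent antioxidant capacity (TEAC).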

[4] = Cytotoxicity against rat WB344 cells at 25 uM after 24 hrs; type: cell-based; conditions: wb344, 24 h; method in brief: as §1
[5] = Cytotoxicity against rat WB344 cells at 5 uM after 24 hrs; type: cell-based; conditions: wb344, 24 h; method in brief: as §1

Compound | IC50 [1] [µM] | Activity [2] [%] | Trolox equivalent antioxidant capacity (TEAC) [3] | Activity [4] [%] | Activity [5] [%]
CC(C)=CCC/C(C)=C/Cc1c(O)cc2c(c1O)C(=O)C[C@@H](c1ccc(O)c(O)c1)O2 [NYMPHAEOL A] | 14.3 | 2 | 5.2 | 57 | 98
C=C(C)C(O)CC/C(C)=C/Cc1c(O)cc2c(c1O)C(=O)[C@H](O)[C@@H](c1ccc(O)c(OC)c1)O2 (stereo not given in full) |  |  | 2 |  | 
CC(C)=CCC/C(C)=C/Cc1c(O)cc2c(c1O)C(=O)C[C@@H](c1ccc(O)cc1)O2 [BONANNIONE A] |  | 9 | 0.4 | 95 | 97
COc1cc([C@@H]2CC(=O)c3c(cc(O)c(C/C=C(\C)CCC=C(C)C)c3O)O2)ccc1O | 30.2 | 2 | 0.8 | 73 | 100

From ChEMBL document CHEMBL1140640, “C-geranyl compounds from Paulownia tomentosa fruits” (J Nat Prod, 2007)
